Measurements reported in ChEMBL document CHEMBL4689842, “EUbOPEN Chemogenomics Library wave 1” (2021).
Values joined by “and” are separate entries in the source; they are usually repeats but may differ in a detail not shown here. Equal values may be shown once.

Tested on: U2OS
Assay: Multiplex assay against U2OS
Type: toxicity, cell-based
Conditions: human
Procedure, shortened: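 Hoechst33342, BioTracker Green Microtubule Cytoskeleton Dye, MitoTracker Red and Annexin V Alexa Fluor 680 were added to live cells at seeding, and imaging on a CQ1 microscope at 37°C and 5% CO2 followed compound addition. Gating by CellPathfinder machine learning separated cells into Hoechst high-intensity objects or normal cells, then normal cells into healthy, pyknosed or fragmented nuclei, then pyknosed cells into mitotic or apoptotic. Per cents of healthy-nucleus cells are reported for the tubulin, mitochondrial-mass and membrane-permeability phenotypes.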

[1] = 12 h, 1 µM, compound concentration 1 uM, replicate 1
[2] = 12 h, 1 µM, compound concentration 1 uM, replicate 2
[3] = 12 h, 10 µM, compound concentration 10 uM, replicate 1
[4] = 12 h, 10 µM, compound concentration 10 uM, replicate 2
[5] = 24 h, 1 µM, compound concentration 1 uM, replicate 1
[6] = 24 h, 1 µM, compound concentration 1 uM, replicate 2
[7] = 24 h, 10 µM, compound concentration 10 uM, replicate 1
[8] = 24 h, 10 µM, compound concentration 10 uM, replicate 2
[9] = 48 h, 1 µM, compound concentration 1 uM, replicate 1
[10] = 48 h, 1 µM, compound concentration 1 uM, replicate 2
[11] = 48 h, 10 µM, compound concentration 10 uM, replicate 1
[12] = 48 h, 10 µM, compound concentration 10 uM, replicate 2

## Nc1c(C(=O)NCc2ccc(C(=O)NCCCC3CCCCC3)cc2)cnn1-c1ccccc1 [SR-318]
[1]
  Population Apoptotic (%): 42% and 23% and 30%
  Population Fragmented Nuclei (%): 5% and 10% and 6%
  Population Healthy Nuclei (%): 85% and 78% and 81%
  Population Hoechst High Intensity Objects (%): 3%
  Population Membrane Permeable-Phenotype (%): 4% and 3%
  Population Mitochondria Different-Phenotype (%): 9% and 6%
  Population Mitotic Cells (%): 57% and 76% and 69%
  Population Normal (%): 96%
  Population Pyknosed Nuclei (%): 9% and 10% and 12%
  Population Tubulin-Different-Phenotype (%): 52% and 44%
  Total Cell Count: 171 and 322 and 200
[2]
  Population Fragmented Nuclei (%): 9% and 3%
  Population Healthy Nuclei (%): 83% and 75% and 91%
  Population Membrane Permeable-Phenotype (%): 6% and 5%
  Population Mitochondria Different-Phenotype (%): 8%
  Population Mitotic Cells (%): 50% and 87% and 100%
  Population Normal (%): 95% and 73%
  Population Tubulin-Different-Phenotype (%): 19% and 25% and 11%
  Total Cell Count: 63 and 91 and 118
[3]
  Population Apoptotic (%): 61% and 58% and 42%
  Population Fragmented Nuclei (%): 6% and 14% and 11%
  Population Healthy Nuclei (%): 74% and 65% and 67%
  Population Hoechst High Intensity Objects (%): 2% and 8% and 5%
  Population Membrane Permeable-Phenotype (%): 8% and 5% and 2%
  Population Mitochondria Different-Phenotype (%): 57% and 50% and 60%
  Population Mitotic Cells (%): 38% and 41% and 57%
  Population Normal (%): 97% and 91% and 94%
  Population Pyknosed Nuclei (%): 18% and 20% and 21%
  Population Tubulin-Different-Phenotype (%): 39% and 47% and 40%
  Total Cell Count: 186 and 329 and 402
[4]
  Population Apoptotic (%): 45% and 22% and 33%
  Population Fragmented Nuclei (%): 17% and 15% and 12%
  Population Healthy Nuclei (%): 69% and 58% and 72%
  Population Hoechst High Intensity Objects (%): 7% and 1% and 10%
  Population Membrane Permeable-Phenotype (%): 10% and 7% and 3%
  Population Mitochondria Different-Phenotype (%): 55% and 51%
  Population Mitotic Cells (%): 54% and 77% and 66%
  Population Normal (%): 92% and 98% and 89%
  Population Pyknosed Nuclei (%): 13% and 25% and 15%
  Population Tubulin-Different-Phenotype (%): 50% and 56% and 67%
  Total Cell Count: 71 and 90 and 91
[5]
  Population Apoptotic (%): 35% and 34% and 21%
  Population Fragmented Nuclei (%): 5% and 8%
  Population Healthy Nuclei (%): 85%
  Population Hoechst High Intensity Objects (%): 0% and 3%
  Population Membrane Permeable-Phenotype (%): 1% and 4% and 2%
  Population Mitochondria Different-Phenotype (%): 5% and 6% and 8%
  Population Mitotic Cells (%): 64% and 65% and 78%
  Population Normal (%): 99% and 96%
  Population Pyknosed Nuclei (%): 9% and 10%
  Population Tubulin-Different-Phenotype (%): 59% and 20% and 47%
  Total Cell Count: 185 and 423 and 237
[6]
  Population Apoptotic (%): 25%
  Population Fragmented Nuclei (%): 6% and 3% and 4%
  Population Healthy Nuclei (%): 80% and 84% and 75%
  Population Membrane Permeable-Phenotype (%): 8% and 5%
  Population Mitochondria Different-Phenotype (%): 13% and 12% and 7%
  Population Mitotic Cells (%): 75%
  Population Normal (%): 94% and 97% and 77%
  Population Pyknosed Nuclei (%): 13% and 11% and 19%
  Population Tubulin-Different-Phenotype (%): 22% and 14% and 23%
  Total Cell Count: 67 and 130 and 97
[7]
  Population Apoptotic (%): 55% and 58% and 61%
  Population Fragmented Nuclei (%): 12% and 5%
  Population Healthy Nuclei (%): 67% and 74% and 61%
  Population Hoechst High Intensity Objects (%): 8% and 4%
  Population Membrane Permeable-Phenotype (%): 4% and 2% and 0%
  Population Mitochondria Different-Phenotype (%): 55% and 53% and 63%
  Population Mitotic Cells (%): 44% and 41% and 38%
  Population Normal (%): 91% and 95%
  Population Pyknosed Nuclei (%): 19%
  Population Tubulin-Different-Phenotype (%): 36% and 24%
  Total Cell Count: 409 and 192 and 426
[8]
  Population Apoptotic (%): 28% and 44% and 46%
  Population Fragmented Nuclei (%): 13% and 17% and 14%
  Population Healthy Nuclei (%): 65% and 62% and 66%
  Population Hoechst High Intensity Objects (%): 1% and 7%
  Population Membrane Permeable-Phenotype (%): 9% and 7% and 3%
  Population Mitochondria Different-Phenotype (%): 58% and 57% and 66%
  Population Mitotic Cells (%): 71% and 55% and 53%
  Population Normal (%): 98% and 92%
  Population Pyknosed Nuclei (%): 21% and 20% and 18%
  Population Tubulin-Different-Phenotype (%): 41% and 30% and 61%
  Total Cell Count: 104 and 67 and 97
[9]
  Population Apoptotic (%): 44% and 47% and 55%
  Population Fragmented Nuclei (%): 3% and 8%
  Population Healthy Nuclei (%): 87% and 83%
  Population Hoechst High Intensity Objects (%): 0% and 2%
  Population Membrane Permeable-Phenotype (%): 2% and 1%
  Population Mitochondria Different-Phenotype (%): 5% and 8% and 7%
  Population Mitotic Cells (%): 55% and 52% and 44%
  Population Normal (%): 99% and 97%
  Population Pyknosed Nuclei (%): 8% and 9% and 7%
  Population Tubulin-Different-Phenotype (%): 69% and 56% and 24%
  Total Cell Count: 247 and 369 and 658
[10]
  Population Apoptotic (%): 28% and 40% and 26%
  Population Fragmented Nuclei (%): 7% and 5% and 2%
  Population Healthy Nuclei (%): 86% and 84%
  Population Membrane Permeable-Phenotype (%): 10% and 9% and 3%
  Population Mitochondria Different-Phenotype (%): 14% and 9%
  Population Mitotic Cells (%): 71% and 60% and 73%
  Population Normal (%): 95% and 98% and 83%
  Population Pyknosed Nuclei (%): 5% and 6% and 13%
  Population Tubulin-Different-Phenotype (%): 28% and 20% and 25%
  Total Cell Count: 93 and 175 and 144
[11]
  Population Apoptotic (%): 70% and 73% and 60%
  Population Fragmented Nuclei (%): 7%
  Population Healthy Nuclei (%): 76% and 61%
  Population Hoechst High Intensity Objects (%): 2% and 4%
  Population Membrane Permeable-Phenotype (%): 2% and 0%
  Population Mitochondria Different-Phenotype (%): 35% and 32% and 47%
  Population Mitotic Cells (%): 29% and 26% and 40%
  Population Normal (%): 97% and 95%
  Population Pyknosed Nuclei (%): 16% and 23% and 22%
  Population Tubulin-Different-Phenotype (%): 17% and 9% and 25%
  Total Cell Count: 234 and 596 and 634
[12]
  Population Apoptotic (%): 35% and 38% and 33%
  Population Fragmented Nuclei (%): 15% and 14% and 12%
  Population Healthy Nuclei (%): 68% and 60%
  Population Hoechst High Intensity Objects (%): 7% and 3%
  Population Membrane Permeable-Phenotype (%): 6% and 18% and 17%
  Population Mitochondria Different-Phenotype (%): 52% and 40% and 44%
  Population Mitotic Cells (%): 64% and 61% and 66%
  Population Normal (%): 92% and 96%
  Population Pyknosed Nuclei (%): 15% and 17% and 28%
  Population Tubulin-Different-Phenotype (%): 32% and 26% and 31%
  Total Cell Count: 113 and 78 and 158
